# According to ChEMBL document CHEMBL4699460, “Integrating DNA-encoded chemical libraries with virtual combinatorial library screening: Optimizing a PARP10 inhibitor” (Bioorg Med Chem Lett, 2020):
# pIC50: −log10 of the molar value.
# What was measured:
# [1] = target: T1, Protein mono-ADP-ribosyltransferase PARP10 (Homo sapiens) (UniProt Q53GL7); assay: (§1) Inhibition of N-terminal FLAG-tagged and C-terminal strep-tagged human PARP10 (805 to 1025 residues) expressed in baculovirus infected Sf9 cells assessed as reduction in NAD+-dependent ADP ribosylation using histone as substrate at 1 uM incubated for 1 hr in presence of biotinylated NAD+ and activated DNA by chemiluminescence based microplate reader assay
# T1 sequence (whole entry): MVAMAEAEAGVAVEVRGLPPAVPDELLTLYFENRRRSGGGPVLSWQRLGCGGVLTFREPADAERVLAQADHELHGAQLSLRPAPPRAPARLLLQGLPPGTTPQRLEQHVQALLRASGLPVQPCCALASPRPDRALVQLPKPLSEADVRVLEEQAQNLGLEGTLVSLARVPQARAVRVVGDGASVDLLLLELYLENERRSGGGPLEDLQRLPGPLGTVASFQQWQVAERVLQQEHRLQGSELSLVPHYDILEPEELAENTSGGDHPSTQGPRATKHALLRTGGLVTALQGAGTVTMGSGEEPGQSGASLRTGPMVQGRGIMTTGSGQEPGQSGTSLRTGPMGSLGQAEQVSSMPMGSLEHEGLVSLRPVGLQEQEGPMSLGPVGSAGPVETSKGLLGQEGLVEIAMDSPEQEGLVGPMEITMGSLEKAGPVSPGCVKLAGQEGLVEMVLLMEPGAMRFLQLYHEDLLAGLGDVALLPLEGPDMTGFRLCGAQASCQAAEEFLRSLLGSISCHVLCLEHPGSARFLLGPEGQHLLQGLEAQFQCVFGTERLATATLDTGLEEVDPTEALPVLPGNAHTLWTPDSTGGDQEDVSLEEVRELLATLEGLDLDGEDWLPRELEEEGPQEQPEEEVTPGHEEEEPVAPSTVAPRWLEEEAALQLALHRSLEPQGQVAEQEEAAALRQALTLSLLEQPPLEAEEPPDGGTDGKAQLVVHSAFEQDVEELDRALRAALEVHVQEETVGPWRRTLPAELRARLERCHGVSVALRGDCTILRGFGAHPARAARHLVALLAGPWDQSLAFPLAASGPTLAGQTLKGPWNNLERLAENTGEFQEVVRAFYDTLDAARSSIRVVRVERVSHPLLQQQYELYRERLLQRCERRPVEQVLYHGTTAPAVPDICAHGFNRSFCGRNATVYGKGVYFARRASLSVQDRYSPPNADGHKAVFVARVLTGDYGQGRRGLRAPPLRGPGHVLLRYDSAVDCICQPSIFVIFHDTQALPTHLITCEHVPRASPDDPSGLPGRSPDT
# [2] = target: T1, Protein mono-ADP-ribosyltransferase PARP10 (Homo sapiens); assay: as §1, with “at 10” for “at 1”, “assay relative to control” for “assay”
# [3] = target: Protein mono-ADP-ribosyltransferase PARP14 (Homo sapiens) (UniProt Q460N5); assay: as §1, with “His-GST tagged” for “FLAG-tagged and C-terminal strep-tagged”, “PARP14 (1470” for “PARP10 (805”, “1801” for “1025”, “assay relative to control” for “assay”
# Protein mono-ADP-ribosyltransferase PARP14 (Homo sapiens), sequence (Q460N5 whole entry, the tested form may be a part): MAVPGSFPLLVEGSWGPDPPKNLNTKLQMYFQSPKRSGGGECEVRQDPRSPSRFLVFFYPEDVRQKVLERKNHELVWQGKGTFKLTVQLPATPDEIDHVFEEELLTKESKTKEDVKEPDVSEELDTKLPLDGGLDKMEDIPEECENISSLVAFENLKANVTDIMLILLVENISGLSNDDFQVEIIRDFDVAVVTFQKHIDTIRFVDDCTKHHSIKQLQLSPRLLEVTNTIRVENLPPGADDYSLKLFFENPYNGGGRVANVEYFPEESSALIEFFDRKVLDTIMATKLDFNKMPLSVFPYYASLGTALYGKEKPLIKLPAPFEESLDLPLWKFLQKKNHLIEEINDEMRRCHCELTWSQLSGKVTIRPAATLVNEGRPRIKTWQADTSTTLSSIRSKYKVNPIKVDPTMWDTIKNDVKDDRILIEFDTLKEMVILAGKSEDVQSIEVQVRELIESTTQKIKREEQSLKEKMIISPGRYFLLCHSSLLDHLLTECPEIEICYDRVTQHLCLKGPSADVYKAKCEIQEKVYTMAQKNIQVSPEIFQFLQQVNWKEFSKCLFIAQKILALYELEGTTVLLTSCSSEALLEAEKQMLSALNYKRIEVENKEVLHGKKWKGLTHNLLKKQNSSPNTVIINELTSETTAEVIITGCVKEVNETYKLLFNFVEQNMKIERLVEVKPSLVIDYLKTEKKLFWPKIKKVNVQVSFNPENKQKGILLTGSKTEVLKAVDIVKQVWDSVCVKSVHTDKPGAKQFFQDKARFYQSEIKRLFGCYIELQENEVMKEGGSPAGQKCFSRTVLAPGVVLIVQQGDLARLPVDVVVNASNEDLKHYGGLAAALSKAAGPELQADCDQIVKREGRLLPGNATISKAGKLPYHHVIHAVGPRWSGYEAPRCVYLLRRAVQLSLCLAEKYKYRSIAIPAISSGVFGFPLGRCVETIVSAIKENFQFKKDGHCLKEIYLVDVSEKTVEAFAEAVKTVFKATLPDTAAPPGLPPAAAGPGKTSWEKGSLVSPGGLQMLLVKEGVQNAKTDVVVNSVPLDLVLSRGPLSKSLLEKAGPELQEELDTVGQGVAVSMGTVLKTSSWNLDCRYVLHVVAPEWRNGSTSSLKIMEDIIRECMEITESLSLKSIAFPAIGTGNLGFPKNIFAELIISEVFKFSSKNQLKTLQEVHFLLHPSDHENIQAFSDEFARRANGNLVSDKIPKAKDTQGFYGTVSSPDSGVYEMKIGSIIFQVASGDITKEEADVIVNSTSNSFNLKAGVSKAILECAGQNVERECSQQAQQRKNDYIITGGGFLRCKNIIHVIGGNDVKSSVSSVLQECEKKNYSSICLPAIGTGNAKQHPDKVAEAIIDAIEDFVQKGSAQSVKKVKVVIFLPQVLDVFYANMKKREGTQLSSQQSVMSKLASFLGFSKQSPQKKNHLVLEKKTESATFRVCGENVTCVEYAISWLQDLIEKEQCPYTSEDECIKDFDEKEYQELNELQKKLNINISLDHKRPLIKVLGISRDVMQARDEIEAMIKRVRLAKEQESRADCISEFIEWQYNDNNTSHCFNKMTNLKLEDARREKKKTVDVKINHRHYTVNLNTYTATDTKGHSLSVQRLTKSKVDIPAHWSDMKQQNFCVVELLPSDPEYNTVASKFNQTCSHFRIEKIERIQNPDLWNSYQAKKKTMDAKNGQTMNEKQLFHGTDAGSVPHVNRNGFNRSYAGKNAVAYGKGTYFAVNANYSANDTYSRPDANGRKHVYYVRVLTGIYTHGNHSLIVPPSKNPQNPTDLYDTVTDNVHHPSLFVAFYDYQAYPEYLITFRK
# [4] = target: T2, Protein mono-ADP-ribosyltransferase PARP10 (Homo sapiens, UniProt Q53GL7); assay: as §1, with “substrate” for “substrate at 1 uM”
# T2 sequence (Q53GL7 whole entry): T1 sequence (whole entry)
# Procedure, shortened: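 The IC50 was derived from a concentration-dependent inhibition curve for PARP10 in the histone ADP-ribosylation assay.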
# [5] = target: Protein mono-ADP-ribosyltransferase PARP14 (Homo sapiens) (UniProt Q460N5); assay: Inhibition of N-terminal His-GST tagged human PARP14 (1470 to 1801 residues) expressed in baculovirus infected Sf9 cells assessed as reduction in NAD+-dependent ADP ribosylation using histone as substrate at 10 uM incubated for 1 hr in presence of biotinylated NAD+ and activated DNA by chemiluminescence based microplate reader assay relative to control
Structure (SMILES),inhibition [1] [%],inhibition [2] [%],inhibition [3] [%],pIC50 [4],inhibition [5] [%]
O=C(CCc1nc2ccccc2[nH]c1=O)NCC(=O)N1CCN(C(=O)Nc2ccc3c(c2)C(=O)CCC3)CC1,17,46,0,4.55,
O=C(COc1ccc2c(c1)C(=O)CCC2)NC1CCN(C(=O)CCc2nc3ccccc3[nH]c2=O)CC1,11,16,27,,
O=C(CCc1nc2ccccc2[nH]c1=O)NCC(=O)N1CCN(C(=O)COc2cccc3c2CCCC3=O)CC1,13,10,2,,
O=C(COc1ccc2c(c1)CCCC2=O)NC[C@@H]1CCCN1C(=O)CCc1nc2ccccc2[nH]c1=O,0,35,6,,10

# More lines, now with the values ahead:
inhibition [1] [%],inhibition [2] [%],inhibition [3] [%],pIC50 [4],inhibition [5] [%],Structure (SMILES)
15,9,12,,,O=C1CCCc2c(OCC(=O)N3CCN(C(=O)CCc4nc5ccccc5[nH]c4=O)C[C@@H]3CO)cccc21
13,12,7,,,O=C1CCCc2cc(C(=O)N3C[C@@H]4C[C@H]3CN4C(=O)CCc3nc4ccccc4[nH]c3=O)ccc21
0,37,0,,5,O=C(NC[C@@H]1CCCN1C(=O)CCc1nc2ccccc2[nH]c1=O)c1ccc2c(c1)CCCC2=O
13,4,0,,,O=C1CCCc2cc(C(=O)N3CCN(C(=O)CCc4nc5ccccc5[nH]c4=O)C[C@H]3CO)ccc21
1,15,17,,,CC[C@H]1CN(C(=O)COc2cccc3c2CCCC3=O)CCN1C(=O)CCc1nc2ccccc2[nH]c1=O
